Measured values as given in ChEMBL document CHEMBL4715736, “Identification of anticancer agents based on the thieno[2,3-b]pyridine and 1H-pyrazole molecular scaffolds” (2016).

What was measured:
Format in all cases: functional
HT-29 = test: Growth inhibition of human HT-29 cells assessed as cell growth at 0.01 uM incubated for 48 hrs by sulforhodamine B assay relative to control; conditions: read-out: Activity
ACHN = test: Growth inhibition of human ACHN cells incubated for 48 hrs by sulforhodamine B assay; conditions: for CC50: read-out: LC50 (the source's name)
Outline: (§1)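 NCI Developmental Therapeutics Program NCI60 panel. Compounds that were active in the 10 µM one-dose screen went on to dose–response testing. Growth at each concentration is expressed relative to untreated control (100%). GI50 (concentration giving 50% of maximal inhibition of proliferation) and TGI (concentration giving total growth inhibition) were derived from the curves.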

DU-145 [1] = test: Growth inhibition of human DU-145 cells incubated for 48 hrs by sulforhodamine B assay; conditions: for CC50: read-out: LC50 (the source's name); outline: as §1
BT-549 [2] = test: Growth inhibition of human BT-549 cells assessed as cell growth at 1 uM incubated for 48 hrs by sulforhodamine B assay relative to control; conditions: read-out: Activity
TK-10 = test: Growth inhibition of human TK-10 cells assessed as cell growth at 0.1 uM incubated for 48 hrs by sulforhodamine B assay relative to control; conditions: read-out: Activity
UO-31 [3] = test: Growth inhibition of human UO-31 cells assessed as cell growth at 0.1 uM incubated for 48 hrs by sulforhodamine B assay relative to control; conditions: read-out: Activity
NCI/ADR-RES = test: Growth inhibition of human NCI/ADR-RES cells assessed as cell growth at 100 uM incubated for 48 hrs by sulforhodamine B assay relative to control; conditions: read-out: Activity
UACC-257 = test: Growth inhibition of human UACC-257 cells assessed as cell growth at 1 uM incubated for 48 hrs by sulforhodamine B assay relative to control; conditions: read-out: Activity
NCI-H522 [4] = test: Growth inhibition of human NCI-H522 cells assessed as cell growth at 0.1 uM incubated for 48 hrs by sulforhodamine B assay relative to control; conditions: read-out: Activity
MDA-MB-435 = test: Growth inhibition of human MDA-MB-435 cells assessed as cell growth at 100 uM incubated for 48 hrs by sulforhodamine B assay relative to control; conditions: read-out: Activity
CAKI-1 = test: Growth inhibition of human CAKI-1 cells assessed as cell growth at 0.1 uM incubated for 48 hrs by sulforhodamine B assay relative to control; conditions: read-out: Activity; outline: as §1
COLO 205 = test: Growth inhibition of human COLO 205 cells incubated for 48 hrs by sulforhodamine B assay; outline: as §1
HOP-92 = test: Growth inhibition of human HOP-92 cells assessed as cell growth at 1 uM incubated for 48 hrs by sulforhodamine B assay relative to control; conditions: read-out: Activity
UO-31 [5] = test: Growth inhibition of human UO-31 cells incubated for 48 hrs by sulforhodamine B assay; conditions: for CC50: read-out: LC50 (the source's name)
Outline: (§2)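 NCI DTP 60-line human tumour panel. Dose-response curves were run only for ligands active in the initial 10 µM screen. GI50 (concentration giving 50% of maximal inhibition of proliferation) and TGI (concentration giving total growth inhibition) were derived from these curves.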

SK-MEL-28 [6] = test: Growth inhibition of human SK-MEL-28 cells assessed as cell growth at 100 uM incubated for 48 hrs by sulforhodamine B assay relative to control; conditions: read-out: Activity
SN12C = test: Growth inhibition of human SN12C cells assessed as cell growth at 0.1 uM incubated for 48 hrs by sulforhodamine B assay relative to control; conditions: read-out: Activity
SNB-19 = test: Growth inhibition of human SNB-19 cells assessed as cell growth at 100 uM incubated for 48 hrs by sulforhodamine B assay relative to control; conditions: read-out: Activity
OVCAR-4 = test: Growth inhibition of human OVCAR-4 cells assessed as cell growth at 1 uM incubated for 48 hrs by sulforhodamine B assay relative to control; conditions: read-out: Activity
SR = test: Growth inhibition of human SR cells assessed as cell growth at 1 uM incubated for 48 hrs by sulforhodamine B assay relative to control; conditions: read-out: Activity
MDA-MB-231 [7] = test: Growth inhibition of human MDA-MB-231 cells assessed as cell growth at 0.1 uM incubated for 48 hrs by sulforhodamine B assay relative to control; conditions: read-out: Activity
NCI-H522 [8] = test: Growth inhibition of human NCI-H522 cells assessed as cell growth at 100 uM incubated for 48 hrs by sulforhodamine B assay relative to control; conditions: read-out: Activity
MDA-MB-231 [9] = test: Growth inhibition of human MDA-MB-231 cells incubated for 48 hrs by sulforhodamine B assay; conditions: for CC50: read-out: LC50 (the source's name)
Outline: (§3)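 NCI60 panel at the NCI Developmental Therapeutics Program. Only compounds active in the 10 µM screen went to dose-response testing. GI50, the concentration giving 50% of maximal inhibition of proliferation, and TGI, the concentration giving total growth inhibition, were derived from the dose-response curves.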

NCI-H23 [10] = test: Growth inhibition of human NCI-H23 cells assessed as cell growth at 1 uM incubated for 48 hrs by sulforhodamine B assay relative to control; conditions: read-out: Activity
NCI-H23 [11] = test: Growth inhibition of human NCI-H23 cells incubated for 48 hrs by sulforhodamine B assay; outline: as §3
Malme-3M [12] = test: Growth inhibition of human Malme-3M cells assessed as cell growth at 100 uM incubated for 48 hrs by sulforhodamine B assay relative to control; conditions: read-out: Activity
MDA-MB-231 [13] = test: Growth inhibition of human MDA-MB-231 cells assessed as cell growth at 0.01 uM incubated for 48 hrs by sulforhodamine B assay relative to control; conditions: read-out: Activity
OVCAR-3 = test: Growth inhibition of human OVCAR-3 cells incubated for 48 hrs by sulforhodamine B assay; conditions: for CC50: read-out: LC50 (the source's name); outline: as §2
CCRF-CEM = test: Growth inhibition of human CCRF-CEM cells incubated for 48 hrs by sulforhodamine B assay; outline: as §1
DU-145 [14] = test: Growth inhibition of human DU-145 cells assessed as cell growth at 0.1 uM incubated for 48 hrs by sulforhodamine B assay relative to control; conditions: read-out: Activity; outline: as §1
BT-549 [15] = test: Growth inhibition of human BT-549 cells assessed as cell growth at 100 uM incubated for 48 hrs by sulforhodamine B assay relative to control; conditions: read-out: Activity
KM12 = test: Growth inhibition of human KM12 cells incubated for 48 hrs by sulforhodamine B assay; outline: as §3
SK-MEL-28 [16] = test: Growth inhibition of human SK-MEL-28 cells incubated for 48 hrs by sulforhodamine B assay; outline: as §2
Malme-3M [17] = test: Growth inhibition of human Malme-3M cells assessed as cell growth at 1 uM incubated for 48 hrs by sulforhodamine B assay relative to control; conditions: read-out: Activity
DU-145 [18] = test: Growth inhibition of human DU-145 cells assessed as cell growth at 0.01 uM incubated for 48 hrs by sulforhodamine B assay relative to control; conditions: read-out: Activity; outline: as §1

`COc1cccc(NC(=O)c2sc3nc4c(cc3c2N)CN(Cc2ccccc2)CC4)c1` was tested, and the growth at 0.01 µM (HT-29) was 104%, the GI50 (ACHN) was 3.46 µM and the TGI (ACHN) was 64.5 µM. For the same molecule, the CC50 (ACHN) was > 100 µM, the GI50 (DU-145 [1]) was 5.22 µM and the TGI (DU-145 [1]) was 22.2 µM. It also gave a CC50 (DU-145 [1]) of 76.3 µM, a growth at 1 µM (BT-549 [2]) of 72% and a growth at 0.1 µM (TK-10) of 104%. The growth at 0.1 µM (UO-31 [3]) was 92%, the growth at 100 µM (NCI/ADR-RES) was -26% and the growth at 1 µM (UACC-257) was 78%. The growth at 0.1 µM (NCI-H522 [4]) was 95%, the growth at 100 µM (MDA-MB-435) was -74% and the growth at 0.1 µM (CAKI-1) was 91%. The GI50 (COLO 205) was 7.55 µM, the LC50 (concentration killing 50% of cells) (COLO 205) was > 100 µM and the TGI (COLO 205) was 54.5 µM. The growth at 1 µM (HOP-92) was 64%, the GI50 (UO-31 [5]) was 3.27 µM and the TGI (UO-31 [5]) was 32.3 µM. The CC50 (UO-31 [5]) was > 100 µM, the growth at 100 µM (SK-MEL-28 [6]) was -30% and the growth at 0.1 µM (SN12C) was 93%. For the same molecule, the growth at 100 µM (SNB-19) was 14%, the growth at 1 µM (OVCAR-4) was 78% and the growth at 1 µM (SR) was 25%. For the same molecule, the growth at 0.1 µM (MDA-MB-231 [7]) was 98%, the growth at 100 µM (NCI-H522 [8]) was 1% and the GI50 (MDA-MB-231 [9]) was 11.4 µM. For the same molecule, the TGI (MDA-MB-231 [9]) was 75.3 µM, the CC50 (MDA-MB-231 [9]) was > 100 µM and the growth at 1 µM (NCI-H23 [10]) was 89%. For the same molecule, the GI50 (NCI-H23 [11]) was 7.18 µM, the LC50 (50% lethal concentration) (NCI-H23 [11]) was > 100 µM and the TGI (NCI-H23 [11]) was 49.2 µM. For the same molecule, the growth at 100 µM (Malme-3M [12]) was -42%, the growth at 0.01 µM (MDA-MB-231 [13]) was 107% and the GI50 (OVCAR-3) was 7.53 µM. The TGI (OVCAR-3) was 26.9 µM, the CC50 (OVCAR-3) was 79.8 µM and the GI50 (CCRF-CEM) was 29.5 µM. The LC50 (CCRF-CEM) was > 100 µM, the TGI (CCRF-CEM) was > 100 µM and the growth at 0.1 µM (DU-145 [14]) was 104%. The growth at 100 µM (BT-549 [15]) was -32%, the GI50 (KM12) was 11.8 µM and the LC50 (KM12) was > 100 µM. The TGI (KM12) was 40.3 µM, the GI50 (SK-MEL-28 [16]) was 2.8 µM and the LC50 (SK-MEL-28 [16]) was > 100 µM. It also gave a TGI (SK-MEL-28 [16]) of 29.7 µM, a growth at 1 µM (Malme-3M [17]) of 57% and a growth at 0.01 µM (DU-145 [18]) of 105%.
`Cc1cccc(NC(=O)c2sc3nc4c(cc3c2N)C(=O)CCC4)c1` was tested, and the growth at 0.01 µM (HT-29) was 97%, the GI50 (ACHN) was 0.0224 µM and the TGI (ACHN) was ≥ 100 µM. The CC50 (ACHN) was > 100 µM, the GI50 (DU-145 [1]) was 0.285 µM and the TGI (DU-145 [1]) was ≥ 100 µM. The CC50 (DU-145 [1]) was ≥ 100 µM, the growth at 1 µM (BT-549 [2]) was 46% and the growth at 0.1 µM (TK-10) was 82%. For the same molecule, the growth at 0.1 µM (UO-31 [3]) was 81%, the growth at 100 µM (NCI/ADR-RES) was -3% and the growth at 1 µM (UACC-257) was 53%. It also gave a growth at 0.1 µM (NCI-H522 [4]) of 51%, a growth at 100 µM (MDA-MB-435) of -64% and a growth at 0.1 µM (CAKI-1) of 73%. The GI50 (COLO 205) was 0.197 µM, the LC50 (concentration killing 50% of cells) (COLO 205) was > 100 µM and the TGI (COLO 205) was ≥ 100 µM. The growth at 1 µM (HOP-92) was 50%, the TGI (UO-31 [5]) was ≥ 100 µM and the CC50 (UO-31 [5]) was > 100 µM. The growth at 100 µM (SK-MEL-28 [6]) was -15%, the growth at 0.1 µM (SN12C) was 87% and the growth at 100 µM (SNB-19) was -74%. For the same molecule, the growth at 1 µM (OVCAR-4) was 44%, the growth at 0.1 µM (MDA-MB-231 [7]) was 76% and the growth at 100 µM (NCI-H522 [8]) was -27%. The GI50 (MDA-MB-231 [9]) was 0.559 µM, the TGI (MDA-MB-231 [9]) was ≥ 100 µM and the CC50 (MDA-MB-231 [9]) was > 100 µM. For the same molecule, the growth at 1 µM (NCI-H23 [10]) was 35%, the GI50 (NCI-H23 [11]) was 0.481 µM and the LC50 (50% lethal concentration) (NCI-H23 [11]) was > 100 µM. The TGI (NCI-H23 [11]) was ≥ 100 µM, the growth at 100 µM (Malme-3M [12]) was -16% and the growth at 0.01 µM (MDA-MB-231 [13]) was 99%. The GI50 (OVCAR-3) was 0.256 µM, the TGI (OVCAR-3) was 1.66 µM and the CC50 (OVCAR-3) was ≥ 100 µM. The LC50 (CCRF-CEM) was > 100 µM, the TGI (CCRF-CEM) was > 100 µM and the growth at 0.1 µM (DU-145 [14]) was 89%. For the same molecule, the growth at 100 µM (BT-549 [15]) was -11%, the GI50 (KM12) was 0.21 µM and the LC50 (KM12) was > 100 µM. The TGI (KM12) was > 100 µM, the GI50 (SK-MEL-28 [16]) was 0.0308 µM and the LC50 (SK-MEL-28 [16]) was > 100 µM. The TGI (SK-MEL-28 [16]) was ≥ 100 µM, the growth at 1 µM (Malme-3M [17]) was 36% and the growth at 0.01 µM (DU-145 [18]) was 102%.
